Screens from PubChem.
Sampled rows, rich in hits. Any-hit rate of the full collection: about 2.9%.
INS-1E GSIS act: GLuc luminescence reporter in INS-1E cells, primary screen for activators of glucose-dependent secretion of insulin; activation, % at 16.6 µM; actives 0.61% (n = 370,000); INS-1E GLuc reporter insulin secretion, 2-3 h;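 active means lowest replicate activation of at least 40%, so every replicate reaches that level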;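 further: 0% = median of neutral control wells and 100% = median of IBMX positive control wells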
dFosB act-1: mouse delta FosB homodimer activation; P13346; purified delta FosB, TAMRA-CDK5 oligo fluorescence polarization; percent of positive-control signal above neutral wells; activation, % at 25 µM; actives 0.99% (n = 340,000);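 active means mean activation above about 17%, with every replicate also reaching it, limit read from the data, passing the limit was not always enough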
Target sequence (P13346 whole entry, looked up): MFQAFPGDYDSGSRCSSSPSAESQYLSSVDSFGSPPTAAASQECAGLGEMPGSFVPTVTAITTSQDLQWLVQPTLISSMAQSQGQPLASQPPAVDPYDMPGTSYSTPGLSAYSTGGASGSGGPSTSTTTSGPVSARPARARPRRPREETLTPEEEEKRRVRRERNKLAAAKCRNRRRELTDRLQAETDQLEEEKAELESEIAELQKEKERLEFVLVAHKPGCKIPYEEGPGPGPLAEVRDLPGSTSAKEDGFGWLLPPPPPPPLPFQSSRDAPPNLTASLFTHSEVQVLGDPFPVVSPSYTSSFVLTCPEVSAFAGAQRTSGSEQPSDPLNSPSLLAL
Cneo AK release: causes C. neoformans cell lysis. adenylate kinase release luminescence, 4 h; normalised: neutral wells 0, clomiphene wells 100. lysis activity, % at 15 µM. actives 0.2% (n = 360,000);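 active means mean lysis activity across replicates of at least 80%, whatever share of replicates individually reach that level; inactive means mean lysis activity below 80%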
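Material – Cryptococcus neoformans yeast cells · Quantity – 5 × 10^6 yeast cells/mL · Buffer or medium – YPD medium · Compound – single dose · Timing – 4 h static compound exposure, 37 °C, read 1 h post-reagent · Signal – adenylate kinase release luminescence · Read-out basis – lysis from increased AK signal · Benchmarks – Clomiphene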
PAX8 inh HTS: inhibitors of PAX8 transcriptional activity in RMG-I cells; RMG-I TPO-luciferase reporter, SteadyGlo, 24 h; inhibition, % at 12.6 µM; actives 1.2% (n = 360,000); AID 652154;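 active means mean replicate inhibition at least 60% with every replicate also reaching 60%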;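 further: luciferase light reporting Pax8 driven TPO promoter activity; plate controls were median of neutral control wells for no effect and mitoxantrone controls for full effect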
CDK5 inh: blocks human CDK5/p35 kinase activity | Q00535+Q15078 | actives 0.01% (n = 330,000) | Recombinant CDK5/p35, ADP-Glo luminescence, 60 min | AID 488839 | inhibition, % at 10 µM;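 active means highest replicate inhibition of at least 50% and at least 75% of replicates reaching 50%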;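 further: plate controls were DMSO neutral control for no effect and GW8510 at 10 µM for full effect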
Env fusion inh: blocks HIV Env-driven cell-cell fusion; HeLa-JRFL Env/CEM21 cell fusion, luciferase; inhibition, % at 12.3 µM; actives 1.1% (n = 360,000);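 active means mean replicate inhibition score of at least 50 and every replicate individually at or above 50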;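 further: 0% = plate neutral controls and 100% = maraviroc near 300 nM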
dFosB act-2: delta FosB (mouse) homodimer activation; shares compounds with dFosB act-1; purified delta FosB, TAMRA-CDK5 oligo fluorescence polarization; normalised: neutral wells 0, positive control 100; activation, % at 24.9 µM; 2,400 tested, under 10 active;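 active means highest replicate activation at or above 34% and every replicate reaching that threshold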;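 further: higher polarization means more probe DNA bound by delta FosB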
The depositor's hits bear a star; ? = inconclusive; . = no result shown; [ ] = remark or other dose.

SMILES	INS-1E GSIS act	dFosB act-1	Cneo AK release	PAX8 inh HTS	CDK5 inh	Env fusion inh	dFosB act-2
C[C@H]1CN([C@@H](C)CO)C(=O)c2cc(C#CC3CCCCC3)cnc2O[C@@H]1CN(C)C(=O)NC1CCCC1	-35	.	1	.	.	-45[16.7 µM]	.
C[C@H]1CN([C@@H](C)CO)C(=O)c2cc(C#CCN(C)C)cnc2O[C@@H]1CN(C)S(C)(=O)=O	8	.	-1	.	.	-16[16.7 µM]	.
COc1cc(-c2ccc3oc(-c4ccsc4)cc(=O)c3c2)cc(OC)c1OC	0	44*	1	5	0	22	-12
C[C@H](CO)N1C[C@H](C)[C@H](CN(C)C(=O)Nc2ccccc2)Oc2c(NC(=O)c3cnccn3)cccc2C1=O	28	.	-1	-1	.	.	.
C[C@@H]1CN([C@@H](C)CO)C(=O)c2cc(/C=C/c3ccccc3)cnc2O[C@H]1CN(C)C(=O)CN(C)C	9	.	5	.	.	-8[16.7 µM]	.
Cc1c(Cc2ccccc2)sc(NC(=O)c2ccco2)c1C(N)=O	86*	21*	1	.	1	.	3
CC(C)CC#Cc1ccc2c(c1)O[C@@H](CN(C)C(=O)c1ccncc1)[C@@H](C)CN([C@H](C)CO)S2(=O)=O	-18	.	-3	.	.	-8[16.7 µM]	.
C[C@H](CO)N1C[C@H](C)[C@@H](CN(C)S(=O)(=O)c2cn(C)cn2)Oc2ccc(NS(=O)(=O)c3ccccc3)cc2CC1=O	11	.	-3	-2	.	-3[16.7 µM]	.
CCCC#Cc1ccc2c(c1)O[C@H](CN(C)S(=O)(=O)c1cccc(F)c1)[C@H](C)CN([C@H](C)CO)S2(=O)=O	-11	.	4	.	.	43[16.7 µM]	.
CCCNC(=O)C[C@@H]1CC[C@H]2[C@H](COc3ccc(NC(=O)c4cc(F)cc(F)c4)cc3C(=O)N2C)O1	-6	.	-5	-8	.	23[16.7 µM]	.
O=C(Nc1ccccc1)c1cnc(-c2ccccc2)nc1-c1ccccc1	.	48*	-2	27	0	-13	3
Cc1ccc(S(=O)(=O)N2C[C@H]3n4c(=O)ccc(=O)n4C[C@H](OC(=O)NCc4ccccc4)[C@@]3(O)C2)cc1	-7	.	-1	24	.	11	.
C[C@H]1CN([C@@H](C)CO)C(=O)c2cc(NC(=O)Nc3ccc4c(c3)OCO4)ccc2O[C@H]1CN(C)C(=O)Nc1ccc(C(F)(F)F)cc1	5	.	0	8	.	9[16.7 µM]	.
O=C(c1cccc(F)c1)N1C[C@@H]2[C@H](c3ccccc31)[C@H](CO)N2C(=O)c1ccccn1	0	.	-1	-13	.	.	.
Nc1nonc1-n1nnc(C(=O)N/N=C/c2c(Cl)cccc2Cl)c1CSC1=NCCS1	3	27*	-1	9	-1	-5	2
COc1ccc(Cc2nc(-c3ccc(Cl)cc3)no2)cc1	.	-2	0	-21	0	-30	.
COC(=O)Cn1c(=NC(=O)CSCC(=O)NC2CCCCC2)sc2cc(OC)ccc21	.	29*	5	.	0	.	-1
Cc1nn(C)c2ncc(C(=O)c3ccccc3O)cc12	20	-9	-1	13	0	7	.
O=c1[nH]c(/C=C/c2ccc(OC(F)F)cc2)nc2c1cnn2-c1ccccc1	85*	65*	.	-13	0	-34	1
Cn1ncc2c(Nc3cccc(Cl)c3)nc(Nc3cccc(Cl)c3)nc21	12	31*	-2	-3	2	13	1
CC(=O)Nc1sc(C)c(C)c1C(=O)OCC(=O)NCc1ccc(Cl)cc1	11	90*	-1	-1	-2	.	3
Cc1cccc(NC(=O)Cn2nnc(C(=O)NCc3cccs3)c2N)c1C	5	42*	-2	.	2	-43	4
Cc1ccc(-c2nc(Nc3ccc(O)cc3)c3ccccc3n2)cc1	-23	0	-14	21	0	14	.
Cc1cc(Nc2ccc3c(c2)OCCO3)c2cccc(C)c2n1	37	31*	-1	-6	2	-3	6
Cc1nc2c(-c3ccccc3)c(C)nn2c(C)c1CCC(=O)O	.	3	2	-4	0	-5	.
SMILES	INS-1E GSIS act	dFosB act-1	Cneo AK release	PAX8 inh HTS	CDK5 inh	Env fusion inh	dFosB act-2
CCN(CC)S(=O)(=O)c1ccc(-c2nnc(SCC(=O)Nc3ccc4c(c3)OCO4)o2)cc1	-3	31*	.	.	1	.	-2
COc1ccc2oc(=O)c(-c3cn4ccc(C)cc4n3)cc2c1	-2	26*	.	-76	0	-19	5
O=C(Nc1cccc(F)c1)N[C@@H]1CC[C@@H](CCNS(=O)(=O)c2cccc(Cl)c2)O[C@H]1CO	-16	.	-4	-5	.	10[16.7 µM]	.
O=C(NCC[C@@H]1CC[C@@H](NC(=O)c2cccnc2)[C@H](CO)O1)Nc1ccc(C(F)(F)F)cc1	-1	.	-20	-113	.	0[16.7 µM]	.
C[C@@H]1CN([C@@H](C)CO)S(=O)(=O)c2ccc(-c3ccccc3)cc2O[C@H]1CN(C)Cc1cccnc1	-9	.	0	?	.	32[16.7 µM]	.
CCN(C(=O)COC(=O)c1ccc2ccccc2c1)c1c(N)n(Cc2ccccc2)c(=O)[nH]c1=O	0	38*	-2	6	-1	.	1
CCN=C1S/C(=C\c2cc(OCC)c(O)cc2Br)C(=O)N1CC	20	-9	.	7	1	-3	.
CCc1ccc(NC(=O)CSc2nc(N)c(NC(=O)c3ccc(F)c(F)c3)c(=O)[nH]2)cc1	18	29*	0	4	0	2	4
Nc1nc(SCC(=O)Nc2ccc(F)cc2)[nH]c(=O)c1NC(=O)c1ccc(F)c(F)c1	5	27*	0	-2	4	-5	-1
Nc1nonc1-n1nnc(C(=O)N/N=C/c2ccccc2Cl)c1COc1ccc(F)cc1	11	27*	.	-9	1	-2	2
COc1ccc(NC(=O)c2c[nH]c(=O)n(-c3ccc(C)c(C)c3)c2=O)c(OC)c1	-2	35*	1	25	-1	19	4
CNc1ccc([N+](=O)[O-])cc1-c1nc2ccccc2[nH]c1=O	14	40*	1	-4	2	-7	1
C[C@@H]1CN([C@H](C)CO)C(=O)c2cc(Br)cnc2O[C@H]1CN(C)C(=O)c1ccccn1	18	.	6	-32	.	-7[16.7 µM]	.
COc1ccccc1NC(=O)N(C)C[C@H]1OCc2ccccc2-c2ccccc2C(=O)N([C@H](C)CO)C[C@@H]1C	-3	.	.	.	.	.	.
C[C@H]1CN([C@@H](C)CO)C(=O)Cc2cc(NC(=O)CCCN(C)C)ccc2O[C@H]1CN(C)S(=O)(=O)c1ccccc1	20	.	-2	-10	.	.	.
Cn1c(=O)cc(OCCCC(=O)Nc2ccc3c(c2)OCCO3)c2ccccc21	.	44*	-3	-5	-1	-9	2
O=C(Nc1ccc2oc(-c3ccccc3F)nc2c1)c1cncc(Br)c1	.	22*	9	-75	2	-35	1
